Published values of several laboratories.
Lines come from different studies, so protocols differ.
Cell line: LNCaP
Observed: cell growth or viability

SMILES | assay | conditions | endpoint | result
O=C(O)C(c1c[nH]c2ccccc12)c1c[nH]c2ccccc12 | MTT | 100 µM, 48 h | inhibition | 34%
COc1ccc2c(N(C)c3ccc(/C(C)=N/OCCN)cc3)c3c(Cl)coc3nc2c1 | trypan blue | 72 h | IC50 | 0.235 µM
COc1cc(Nc2nccc(-c3cnn4nc(OC)ccc34)n2)cc(C(F)(F)F)c1 | ATP luminescence |  | IC50 | 0.47 µM
CC(=O)O[C@@]12CO[C@@H]1C[C@H](O)[C@@]1(C)C(=O)[C@H](O)C3=C(C)[C@@H](OC(=O)[C@H](O)[C@@H](NC(=O)OC(C)(C)C)c4ccccc4)C[C@@](O)([C@@H](OC(=O)c4ccccc4)[C@H]21)C3(C)C | trypan blue |  | IC50 | 0.001 µM
O=C(CCCCCCC(=O)Nc1ccc(CCF)cc1)NO | MTT | 72 h | GI50 | 4.8 µM
C[C@]12CC[C@H](O)CC1=CC[C@@H]1[C@@H]2CC[C@]2(C)C(c3cccnc3)=CC[C@@H]12 | MTT |  | GI50 | 11.2 µM
CC(C)C[C@H](NC(=O)[C@H](Cc1ccccc1)NC(=O)c1cnccn1)B(O)O | ATP luminescence |  | IC50 | 0.019 µM
COC1=CC(=O)N(C(=O)[C@@H](CCC(Cl)(Cl)Cl)NC(=O)C(C)(C)C)[C@@H]1CCC(Cl)Cl | resazurin | 96 h | IC50 | 6.9 µM
CC(O)(CS(=O)(=O)c1ccc(F)cc1)C(=O)Nc1ccc(C#N)c(C(F)(F)F)c1 (stereo not shown) | XTT | 7 days | IC50 | 4.6 µM
FC(F)(F)c1ccc(C(c2c[nH]c3ccccc23)c2c[nH]c3ccccc23)cc1 | MTT | 20 µM, 48 h | inhibition | 97%
CNC(=O)c1ccc(N2C(=S)N(c3ccc(C#N)c(C(F)(F)F)c3)C(=O)C2(C)C)cc1F | MTT |  | GI50 | 13.7 µM
O=C(CCCCCCC(=O)Nc1ccccc1)NO | MTT | 72 h | GI50 | 5.2 µM
Cn1cc(C(c2ccc(C(=O)O)cc2)c2cn(C)c3ccccc23)c2ccccc21 | MTT | 48 h | IC50 | 36 µM
C[C@]12CC[C@H](O)CC1=CC[C@@H]1[C@@H]2CC[C@]2(C)C(n3cnc4ccccc43)=CC[C@@H]12 | XTT | 7 days | IC50 | 2.6 µM
O=C(O)/C=C/c1cccc(C(c2c[nH]c3ccccc23)c2c[nH]c3ccccc23)c1 | MTT | 48 h | IC50 | 43 µM
COc1cc(C(=O)c2csc(-c3ccccc3)n2)cc(OC)c1OC | SRB | 96 h | IC50 | 0.028 µM
